Test results as given in ChEMBL document CHEMBL4813946, “Discovery of novel 4-azaaryl-N-phenylpyrimidin-2-amine derivatives as potent and selective FLT3 inhibitors for acute myeloid leukaemia with FLT3 mutations” (Eur J Med Chem, 2021).
Calls of active or inactive are those of the source. No cut-off for these calls is given here.

Assays:
U-937 [1] = assay: Induction of apoptosis in human U937 cells assessed as early apoptotic cells at 1 x GI50 concentration incubated for 48 hrs by annexin V-FITC staining based flow cytometry (Rvb =2.78 %); type: functional
[2] = target: Cyclin-dependent kinase 1/cyclin B1 (Homo sapiens, UniProt P06493); assay: Inhibition of CDK1/cyclin B (unknown origin) using histone 1 protein substrate incubated for 120 mins measured after 40 mins incubation under dark by ADP-glo based luminescence assay; type: protein-complex assay
How it was run: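 In-house ADP-Glo assay with 2 mM DMSO stocks. Kinases were CDK1/cyclin B at 1 nM, CDK2/cyclin E1 at 10 nM and CDK7/cyclin H/MAT1 at 40 nM. Substrate was histone 1 for CDK1 and CDK2, and a RNA pol II CTD peptide for CDK7. Compound at 8–10 concentrations, 1:3 serial, final DMSO 0.5%. Reactions ran 60–120 min at room temperature, then ADP-Glo reagent 40 min in the dark, then detection reagent 40 min, read by luminescence. Ki was derived from IC50 by Cheng-Prusoff.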

THP-1 = assay: Antiproliferative activity against human THP-1 cells harboring wild type FLT3 assessed as reduction in cell viability after 72 hrs by resazurin assay; type: functional
How it was run: (§1)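 Cells seeded and pre-incubated 24 h at 37 °C, 5% CO2, then given a five-fold dilution series of compound (from 10 mM DMSO stock) in medium, in triplicate. Resazurin added after 72 h exposure, 4 h in dark at 37 °C. Fluorescence read at 570/585 nm, normalised to DMSO vehicle. GI50 by non-linear regression; mean ± SD of at least two replicates.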

K562 = assay: Antiproliferative activity against human K562 cells harboring FLT3 knockout gene assessed as reduction in cell viability after 72 hrs by resazurin assay; type: functional; how it was run: as §1
MV4-11 [3] = assay: Induction of apoptosis in human MV4-11 cells assessed as early apoptotic cells at 20 x GI50 concentration incubated for 24 hrs by annexin V-FITC and propidium iodide staining based flow cytometry (reference value: 2.12 %); type: functional
MV4-11 [4] = assay: Induction of apoptosis in human MV4-11 cells assessed as late apoptotic cells at 20 x GI50 concentration incubated for 24 hrs by annexin V-FITC and propidium iodide staining based flow cytometry (reference value: 12.45 %); type: functional
MV4-11 [5] = assay: Induction of apoptosis in human MV4-11 cells assessed as late apoptotic cells at 5 x GI50 concentration incubated for 48 hrs by annexin V-FITC and propidium iodide staining based flow cytometry (reference value: 6.59 %); type: functional
MV4-11 [6] = assay: Induction of apoptosis in human MV4-11 cells assessed as late apoptotic cells at 10 x GI50 concentration incubated for 48 hrs by annexin V-FITC and propidium iodide staining based flow cytometry (reference value: 6.59 %); type: functional
MV4-11 [7] = assay: Induction of apoptosis in human MV4-11 cells assessed as early apoptotic cells at 20 x GI50 concentration incubated for 48 hrs by annexin V-FITC and propidium iodide staining based flow cytometry (reference value: 1.08 %); type: functional
MV4-11 [8] = assay: Induction of apoptosis in human MV4-11 cells assessed as late apoptotic cells at 20 x GI50 concentration incubated for 48 hrs by annexin V-FITC and propidium iodide staining based flow cytometry (reference value: […] %); type: functional
U-937 [9] = assay: Induction of apoptosis in human U937 cells assessed as early apoptotic cells at 1 x GI50 concentration incubated for 24 hrs by annexin V-FITC and propidium iodide staining based flow cytometry (Rvb =1.81 %); type: functional
U-937 [10] = assay: Induction of apoptosis in human U937 cells assessed as necrotic cells at 20 x GI50 concentration incubated for 24 hrs by annexin V-FITC and propidium iodide staining based flow cytometry (reference value: 10.30 %); type: functional
[11] = target: Receptor-type tyrosine-protein kinase FLT3 (Homo sapiens) (UniProt P36888); assay: Inhibition of FLT3-mediated signalling pathway in human MV4-11 cells assessed as inhibition of S6RP phosphorylation upto 20 x GI50 concentration incubated for 6 hrs by western blot analysis; type: cell-based
How it was run: (§2)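 Cells lysed in phosphate lysis buffer with protease inhibitors and protein quantified. Western blots probed phospho and total STAT5, AKT, ERK, S6RP and eIF4E, plus full-length and cleaved PARP and caspase-3, with β-actin as loading control. At least two independent experiments.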

[12] = target: Receptor-type tyrosine-protein kinase FLT3 (Homo sapiens) (UniProt P36888); assay: Inhibition of FLT3-mediated signalling pathway in human MV4-11 cells assessed as increase in cleaved PARP expression upto 20 x GI50 concentration incubated for 6 hrs by western blot analysis; type: cell-based; how it was run: as §2
U-937 [13] = assay: Induction of apoptosis in human U937 cells assessed as viable cells at 5 x GI50 concentration incubated for 48 hrs by annexin V-FITC staining based flow cytometry (reference value: 86.25 %); type: functional
[14] = target: Receptor-type tyrosine-protein kinase FLT3 (Homo sapiens) (UniProt P36888); assay: Inhibition of FLT3-mediated signalling pathway in human U-937 cells assessed as inhibition of S6RP phosphorylation upto 20 x GI50 concentration incubated for 6 hrs by western blot analysis; type: cell-based; how it was run: as §2

Sequence of Receptor-type tyrosine-protein kinase FLT3 (Homo sapiens) (P36888 whole entry): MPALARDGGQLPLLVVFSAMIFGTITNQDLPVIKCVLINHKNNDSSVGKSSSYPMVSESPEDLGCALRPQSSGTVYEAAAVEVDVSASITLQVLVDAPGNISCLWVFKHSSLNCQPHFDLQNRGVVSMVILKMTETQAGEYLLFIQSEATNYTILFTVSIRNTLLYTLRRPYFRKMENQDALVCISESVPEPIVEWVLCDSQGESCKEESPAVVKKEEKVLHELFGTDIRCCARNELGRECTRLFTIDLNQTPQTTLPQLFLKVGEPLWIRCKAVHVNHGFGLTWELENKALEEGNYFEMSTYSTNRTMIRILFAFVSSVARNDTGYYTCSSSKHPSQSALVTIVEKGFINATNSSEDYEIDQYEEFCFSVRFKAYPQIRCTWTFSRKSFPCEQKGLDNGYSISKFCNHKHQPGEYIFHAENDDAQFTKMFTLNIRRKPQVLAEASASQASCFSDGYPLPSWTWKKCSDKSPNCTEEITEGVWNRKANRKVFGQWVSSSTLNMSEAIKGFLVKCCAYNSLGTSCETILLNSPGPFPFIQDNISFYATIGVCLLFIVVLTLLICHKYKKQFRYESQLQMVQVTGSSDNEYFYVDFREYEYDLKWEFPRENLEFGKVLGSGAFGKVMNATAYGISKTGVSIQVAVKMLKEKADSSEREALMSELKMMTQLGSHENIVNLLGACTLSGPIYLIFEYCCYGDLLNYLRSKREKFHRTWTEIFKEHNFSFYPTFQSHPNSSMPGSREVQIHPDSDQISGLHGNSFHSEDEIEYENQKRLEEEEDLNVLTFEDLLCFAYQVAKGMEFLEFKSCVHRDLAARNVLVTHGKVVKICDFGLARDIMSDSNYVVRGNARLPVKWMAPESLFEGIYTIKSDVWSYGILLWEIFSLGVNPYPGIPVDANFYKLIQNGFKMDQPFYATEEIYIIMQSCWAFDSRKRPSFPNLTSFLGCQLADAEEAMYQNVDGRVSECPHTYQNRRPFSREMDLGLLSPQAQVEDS
Sequence of Cyclin-dependent kinase 1/cyclin B1 (P06493 whole entry): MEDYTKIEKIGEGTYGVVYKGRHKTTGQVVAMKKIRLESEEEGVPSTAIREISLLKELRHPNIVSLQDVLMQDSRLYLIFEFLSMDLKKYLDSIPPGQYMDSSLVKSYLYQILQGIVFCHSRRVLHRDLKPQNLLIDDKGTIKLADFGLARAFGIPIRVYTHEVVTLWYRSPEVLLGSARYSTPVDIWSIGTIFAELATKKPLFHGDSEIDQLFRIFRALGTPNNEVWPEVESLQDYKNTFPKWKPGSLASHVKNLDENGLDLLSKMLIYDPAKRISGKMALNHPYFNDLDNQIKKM
Sequence of Cyclin-dependent kinase 1/cyclin B1 (P14635 whole entry, further chain): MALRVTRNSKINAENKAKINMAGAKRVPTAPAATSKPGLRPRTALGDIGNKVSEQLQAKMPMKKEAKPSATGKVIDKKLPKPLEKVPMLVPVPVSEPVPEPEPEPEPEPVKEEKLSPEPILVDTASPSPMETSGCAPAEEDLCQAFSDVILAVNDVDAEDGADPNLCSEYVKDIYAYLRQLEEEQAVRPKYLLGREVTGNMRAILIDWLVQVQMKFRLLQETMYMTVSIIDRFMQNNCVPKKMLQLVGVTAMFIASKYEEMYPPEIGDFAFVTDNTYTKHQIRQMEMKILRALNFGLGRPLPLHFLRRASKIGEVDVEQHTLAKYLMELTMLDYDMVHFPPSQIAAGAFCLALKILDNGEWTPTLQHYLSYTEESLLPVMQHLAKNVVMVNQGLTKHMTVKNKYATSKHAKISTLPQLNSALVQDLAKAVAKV

Ki [2]: > 5 µM | GI50 (THP-1): 7.72 µM | GI50 (K562): > 10 µM | inhibition [11]: Active | Activity [12]: Active | inhibition [14]: Active
SMILES: CC(=O)N1CCN(c2ccc(Nc3nccc(-c4cn(C)c5ncccc45)n3)cc2)CC1
Activity (U-937 [1]): 2.21% | Activity (MV4-11 [3]): 3.51% | Activity (MV4-11 [4]): 2.03% | Activity (MV4-11 [5]): 9.25% | Activity (MV4-11 [6]): 23.5% | Activity (MV4-11 [7]): 2.17% | Activity (MV4-11 [8]): 1.56% | Activity (U-937 [9]): 2.41% | Activity (U-937 [10]): 10.43% | Activity (U-937 [13]): 88.11%
